Consider 21 compounds from ChEMBL document CHEMBL1138666, “Direct influence of C-terminally substituted amino acids in the Dmt-Tic pharmacophore on delta-opioid receptor selectivity and antagonism” (J Med Chem, 2004).

Square brackets hold non-standard residues; d marks the D form. Peptide text beside a SMILES is read from it. ξ: configuration not given here. Dmt = Cc1cc(O)cc(C)c1C[C@H](N)C(=O)O; Tic = O=C(O)[C@@H]1Cc2ccccc2CN1; ξTic = O=C(O)C1Cc2ccccc2CN1

The species named for one assay is Rattus norvegicus. Put plainly: Ratio of binding affinities for rat Opioid receptors mu 1 and delta 1.
The nature of assay [1]: Binding affinity for rat Opioid receptor mu 1.
Assay [2] can be described thus: Binding affinity for rat Opioid receptor delta 1. In short, it runs like this:
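Rat brain synaptosomes (P2), preincubated to remove endogenous opioids and stored at -80 °C in buffered 20% glycerol. […] Filters were PEI-soaked GF/C, washed thrice in ice-cold buffered BSA. Five to eight doses, duplicates, independent preparations; Ki by Cheng-Prusoff, mean ± SE.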

In assay [3] the target is T1, Delta-type opioid receptor (Mus musculus, UniProt P32300). The assay can be described thus: Antagonist activity against deltorphin in mouse vas deferens assay. Format: functional, tissue-based. Conditions: read-out: pA2 (converted). In short, it runs like this:
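Mouse vas deferens, field-stimulated with supramaximal-voltage bipolar rectangular pulses. Antagonism was scored as a rightward shift of the deltorphin C log(concentration)-response curve and reported as pA2, the negative log molar antagonist concentration that doubles the agonist concentration needed for the original submaximal response.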

In assay [4] the target is T2, Mu-type opioid receptor (Cavia porcellus, UniProt P97266). The assay can be described thus: Inhibition of Opioid receptor mu 1 in guinea pig ileum assay. Format: functional, tissue-based. In short, it runs like this: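 Male guinea pig ileum myenteric plexus-longitudinal muscle, field-stimulated with supramaximal-voltage bipolar rectangular pulses. Inhibition of the electrically evoked twitch was measured, with dermorphin as reference agonist. IC50 was taken from concentration-response curves, mean ± SE of at least five to six fresh tissues.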
T2 sequence (P97266 whole entry): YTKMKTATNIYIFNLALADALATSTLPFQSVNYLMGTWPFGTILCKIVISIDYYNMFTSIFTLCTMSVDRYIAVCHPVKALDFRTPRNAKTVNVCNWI

Assay [5] deals with T2, Mu-type opioid receptor. The assay can be described thus: Antagonist activity against dermorphin in guinea pig ileum assay. Format: functional, tissue-based. The note with it: read-out: pA2 (converted). In short, it runs like this: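 Male guinea pig ileum myenteric plexus-longitudinal muscle, field-stimulated with supramaximal-voltage bipolar rectangular pulses. Antagonism was scored as a rightward shift of the dermorphin log(concentration)-response curve and reported as pA2, the negative log molar antagonist concentration that doubles the agonist concentration needed for the original submaximal response.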

Assay [6] has as its target T1, Delta-type opioid receptor. Put plainly: Inhibition of Delta opioid receptor in mouse vas deferens assay. Format: functional. The procedure, abridged:
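Mouse vas deferens, field-stimulated with supramaximal-voltage bipolar rectangular pulses. Inhibition of the electrically evoked twitch was measured, with deltorphin C as reference agonist. IC50 was taken from concentration-response curves, mean ± SE of at least five to six fresh tissues.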

T1 sequence (P32300 whole entry): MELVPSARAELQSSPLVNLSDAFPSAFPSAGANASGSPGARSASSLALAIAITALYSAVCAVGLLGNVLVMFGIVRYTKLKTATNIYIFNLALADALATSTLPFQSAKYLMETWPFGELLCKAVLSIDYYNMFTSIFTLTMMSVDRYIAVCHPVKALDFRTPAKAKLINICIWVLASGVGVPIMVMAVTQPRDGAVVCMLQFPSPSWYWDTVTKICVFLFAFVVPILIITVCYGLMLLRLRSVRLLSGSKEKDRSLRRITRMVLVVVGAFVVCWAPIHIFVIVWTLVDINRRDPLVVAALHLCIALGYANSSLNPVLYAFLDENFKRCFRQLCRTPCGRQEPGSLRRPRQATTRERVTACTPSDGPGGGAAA

`Cc1cc(O)cc(C)c1C[C@H](N)C(=O)N1Cc2ccccc2C[C@H]1C(=O)N[C@H](CC(=O)O)C(N)=O`: the Ratio in the assay filed under Rattus norvegicus came out at 834. Moreover, the Ki in assay [1] was found to be 367 nM; in assay [2], 0.44 nM. Besides, the Kb in assay [3] is 7.24 nM. In addition, at Mu-type opioid receptor [4], the IC50 was > 10000 nM.

On to `Cc1cc(O)cc(C)c1C[C@H](N)C(=O)N1Cc2ccccc2C[C@H]1C(=O)N[C@H](CCC(=O)O)C(N)=O`, for which the Ratio in the assay filed under Rattus norvegicus came out at 17.4. The values for the Ki in assay [1] and in assay [2] were 920 nM and 0.05 nM, respectively. In addition, the Kb on Mu-type opioid receptor [5] is < 7940 nM; in assay [3], 2.29 nM.

Turning to `Cc1cc(O)cc(C)c1C[C@H](N)C(=O)N1Cc2ccccc2C[C@H]1C(=O)NC(CO)C(N)=O` (single isomer, unassigned), the Ratio in the assay filed under Rattus norvegicus was 1.12. Besides, the Ki in assay [1] came to 140 nM; in assay [2], 0.13 nM. In assay [3], the Kb was 8.51 nM. In addition, on Mu-type opioid receptor [4], the IC50 was > 10000 nM.

With `Cc1cc(O)cc(C)c1C[C@H](N)C(=O)N1Cc2ccccc2C[C@H]1C(=O)NC(CCCCN)C(N)=O` (single isomer, unassigned), the Ratio in the assay filed under Rattus norvegicus worked out at 24. Also, the figures for the inhibitory constant (Ki) in assay [1] and in assay [2] were 17 nM and 0.71 nM, respectively. The Kb in assay [3] was 13.5 nM. The compound also displayed an IC50 on Mu-type opioid receptor [4] of 7870 nM.

Turning to `Cc1cc(O)cc(C)c1C[C@H](N)C(=O)N1Cc2ccccc2C[C@H]1C(=O)NC(CCCN=C(N)N)C(N)=O` (single isomer, unassigned), the Ratio in the assay filed under Rattus norvegicus was determined as 21. Moreover, the Ki in assay [1] was 15.1 nM; in assay [2] it was 0.73 nM. The Kb in assay [3] was 126 nM. The same compound showed an IC50 against Mu-type opioid receptor [4] of 6600 nM.

`Cc1cc(O)cc(C)c1C[C@H](N)C(=O)N1Cc2ccccc2C[C@H]1C(=O)NC(C)C(N)=O` (stereo in doubt): in the assay listed under Rattus norvegicus, the Ratio amounted to 158. In addition, the Ki in assay [1] was found to be 47.5 nM; in assay [2], 0.3 nM. Also, the Kb in assay [3] was 25.1 nM. Moreover, on Mu-type opioid receptor [4], the IC50 is > 10000 nM.

Turning to `Cc1cc(O)cc(C)c1C[C@H](N)C(=O)N1Cc2ccccc2C[C@H]1C(=O)N[C@@H](CCC(=O)O)C(N)=O`, in the assay listed under Rattus norvegicus, the Ratio is 22.6. Also, the Ki worked out at 1360 nM in assay [1] and 0.06 nM in assay [2]. Further, the concentration for half-maximal inhibition (IC50) in assay [6] came to 2500 nM. In assay [3], the Kb was < 0.1 nM.

With `Cc1cc(O)cc(C)c1C[C@H](N)C(=O)N1Cc2ccccc2C[C@H]1C(=O)NC(CO)C(=O)O` (single isomer, unassigned), the Ratio in the assay listed under Rattus norvegicus is 10.5. Further, the Ki in assay [1] came out at 2830 nM; in assay [2] it was 0.27 nM. Moreover, the Kb in assay [3] was 1.32 nM. In addition, the IC50 against Mu-type opioid receptor [4] is > 10000 nM.

As to `Cc1cc(O)cc(C)c1C[C@H](N)C(=O)N1Cc2ccccc2C[C@H]1C(=O)N[C@H](C)C(=O)O`, in the assay listed under Rattus norvegicus, the Ratio amounted to 20.4.

In the case of `CC(=O)NCCCC[C@@H](NC(=O)[C@@H]1Cc2ccccc2CN1C(=O)[C@@H](N)Cc1c(C)cc(O)cc1C)C(=O)O`, the Ratio in the assay listed under Rattus norvegicus was 1.05. For the same compound, the Ki in assay [1] stood at 86.8 nM; in assay [2], 0.08 nM. Also, in assay [3], the Kb was 0.513 nM. This compound yielded an IC50 at Mu-type opioid receptor [4] of 1500 nM.

As for `Cc1cc(O)cc(C)c1C[C@H](N)C(=O)N1Cc2ccccc2C[C@H]1C(=O)N[C@@H](C)C(=O)O`, the Ki in assay [1] worked out at 5820 nM; in assay [2] it was 0.29 nM. For the same compound, at Mu-type opioid receptor [4], the IC50 is > 10000 nM.

On to `Cc1cc(O)cc(C)c1C[C@H](N)C(=O)N1Cc2ccccc2C[C@H]1C(=O)N[C@@H](CC(=O)O)C(N)=O`, for which, in the assay listed under Rattus norvegicus, the Ratio came out at 8.88. The values for the Ki in assay [1] and in assay [2] were 2560 nM and 0.29 nM, respectively. Besides, the Kb in assay [3] was 7.59 nM. The IC50 on Mu-type opioid receptor [4] was > 10000 nM.

`Cc1cc(O)cc(C)c1C[C@H](N)C(=O)N1Cc2ccccc2C[C@H]1C(=O)NC(Cc1c[nH]cn1)C(=O)O` (single isomer, unassigned): the Ratio in the assay listed under Rattus norvegicus was found to be 1.4. Further, the inhibition constant Ki in assay [1] was found to be 174 nM; in assay [2] it was 0.12 nM. Further, the Kb in assay [3] is 1.91 nM. Also, the half-inhibitory concentration (IC50) against Mu-type opioid receptor [4] was > 10000 nM.

Regarding `Cc1cc(O)cc(C)c1C[C@H](N)C(=O)N1Cc2ccccc2C[C@H]1C(=O)N[C@@H](CCC(N)=O)C(=O)O`, the Ratio in the assay listed under Rattus norvegicus is 1.43. Further, the Ki in assay [1] is 465 nM; in assay [2], 0.32 nM. Further, the Kb in assay [3] is 1.05 nM. In addition, the IC50 on Mu-type opioid receptor [4] was > 10000 nM.

`Cc1cc(O)cc(C)c1C[C@H](N)C(=O)N1Cc2ccccc2C[C@H]1C(=O)N[C@@H](Cc1c[nH]c2ccccc12)C(=O)O` (H-[Dmt]-[Tic]-Trp-OH): the values for the Ki in assay [1] and in assay [2] were 15.7 nM and 0.03 nM, respectively. Moreover, the Kb in assay [3] is 0.269 nM. For the same compound, the IC50 on Mu-type opioid receptor [4] stood at 1500 nM.

With `Cc1cc(O)cc(C)c1C[C@H](N)C(=O)N1Cc2ccccc2C[C@H]1C(=O)N[C@@H](CC(N)=O)C(=O)O`, in the assay listed under Rattus norvegicus, the Ratio turned out to be 73. Further, the Ki amounted to 80.3 nM in assay [1] and 1.1 nM in assay [2]. Moreover, the Kb in assay [3] is 5.89 nM. On Mu-type opioid receptor [4], the IC50 was > 10000 nM.

In the case of `CC(=O)NCCCC[C@H](NC(=O)[C@@H]1Cc2ccccc2CN1C(=O)[C@@H](N)Cc1c(C)cc(O)cc1C)C(=O)O`, in the assay filed under Rattus norvegicus, the Ratio stood at 22.4. The inhibition constant Ki was 1050 nM in assay [1] and 0.04 nM in assay [2]. In addition, the Kb in assay [3] is 0.0851 nM. For the same compound, the half-inhibitory concentration (IC50) on Mu-type opioid receptor [4] was > 10000 nM.

Turning to `Cc1cc(O)cc(C)c1C[C@H](N)C(=O)N1Cc2ccccc2CC1C(=O)N[C@@H](Cc1c[nH]c2ccccc12)C(=O)O` (some centres undefined) (H-[Dmt]-[ξTic]-Trp-OH), in the assay listed under Rattus norvegicus, the Ratio was found to be 462.

With `Cc1cc(O)cc(C)c1C[C@H](N)C(=O)N1Cc2ccccc2C[C@H]1C(=O)NCC(N)=O` (H-[Dmt]-[Tic]-Gly-NH2), the Ratio in the assay filed under Rattus norvegicus turned out to be 559. Also, the Ki in assay [1] came out at 140 nM; in assay [2], 0.25 nM. Also, the Kb in assay [3] is 22.4 nM. Besides, the IC50 against Mu-type opioid receptor [4] was > 10000 nM.

Regarding `Cc1cc(O)cc(C)c1C[C@H](N)C(=O)N1Cc2ccccc2C[C@H]1C(=O)N[C@H](CC(N)=O)C(=O)O`, the Ratio in the assay listed under Rattus norvegicus stood at 5.4. The Ki in assay [1] turned out to be 4000 nM; in assay [2], 0.74 nM. For the same compound, the Kb in assay [3] was 5.89 nM. For the same compound, the IC50 on Mu-type opioid receptor [4] was > 10000 nM.

Turning to `Cc1cc(O)cc(C)c1C[C@H](N)C(=O)N1Cc2ccccc2C[C@H]1C(=O)N[C@H](CCC(N)=O)C(=O)O`, the Ratio in the assay filed under Rattus norvegicus was 1.25. In addition, the Ki in assay [1] came to 562 nM; in assay [2], 0.45 nM. In addition, in assay [3], the Kb is 1.23 nM. Besides, the IC50 against Mu-type opioid receptor [4] is > 10000 nM.
